Several values for one entry are separate records, joined by “and”; a condition that tells them apart may be missing. Equal entries are not always repeated. Each block holds one molecule with its values, some of them ahead of it.
What was measured:
[1] = target: Anopheles gambiae D7 long-form salivary protein AngaD7L2 (Anopheles gambiae); assay: SPR
[2] = tested on: normal control plasma; assay: Plasma recalcification assay; type: biochemical, human
[3] = tested on: normal control plasma; assay: Activated partial thromboplastin; type: biochemical, human; conditions: recombinant protein 15 μM, 5 μl in 50 μl plasma
Procedure, shortened: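 Plasma (50 μl) was preincubated 2 min at 37 °C with 5 μl of test protein (15 μM in Hepes buffer), Hepes buffer (negative control) or 3 μM Alboserpin (positive control). aPTT reagent was added for 3 min at 37 °C, then clotting was started with prewarmed 25 mM CaCl2. Clotting time was recorded on a coagulation analyzer and converted to ratios. Run in triplicate.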

[4] = tested on: normal control plasma; assay: Prothrombin; type: biochemical, human; conditions: recombinant protein 15 μM, 5 μl in 50 μl plasma
Procedure, shortened: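 Normal control plasma (50 μl) was incubated 2 min at 37 °C with 5 μl of test protein (15 μM in Hepes buffer), Hepes buffer (negative control) or 3 μM Alboserpin (positive control). PT was started by adding Neoplastine CI Plus reagent, and clotting time was recorded with stirring. Run in triplicate.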

[5] = tested on: Third-order mesenteric arteries; assay: Vasoconstriction by pressure myography in isolated mesenteric arteries; parameters: species or system C57Bl/6J mice; conditions: for LogIC50 of vasoconstriction to U-46619: n = 6
[6] = tested on: Human platelet-rich plasma; assay: Platelet aggregation assay; type: cell-based
[7] = PEAQ-ITC screen against five biogenic amines and five lipids; type: binding; conditions: leukotrienes other than LTC4
Procedure, shortened: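 Isothermal titration calorimetry in TBS (20 mM Tris–HCl, 150 mM NaCl, pH 7.4) at 30 °C, 750 rpm. Protein at 5 μM was titrated with 10 μl injections of ligand at 50 μM every 150 s. Lipid ligands were dried under nitrogen, resuspended in TBS, vortexed and sonicated 10 min. Samples were degassed. Data were fitted to a single-site model. At least three replicates.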

Molecule: human coagulation factor XI (natural protein)
- Kd [1]: 8.47 nM
- koff [1]: 0.00696 s⁻¹
- kon [1]: 99200 M⁻¹ s⁻¹

B1: AngaD7L2: Recombinant Anopheles gambiae D7 long-form salivary protein, 6xHis-tagged, expressed in human embryonic kidney cells (protein)
chain: AQPWKALDPEQALYVYKRCYEDHLPAGSSRVTYLKSWNAWKLEPNDAVTHCYAKCVLIGLQLYEEKDKAFKSERIPVQHEAYKTLNEANSREVTEYQQALASINAGDGSCVALYNAYLPVHNKFVDLSRKLYHGTVEGAAKIYAAMPQIKQKGESFFAYCAKKIWGGYNKKEWKRGRNYELSGSSQFKKVIDCIFRGLRYMDDSGLKVDEVVRDFNLINKSDLEPEVRSVLASCTGTQAYDYYSCLLNSPVKEDFKNAFDFHELRSADYAFLLRGKVYEGPEQVKEEMKHLNTTVHF
modifications: left off: His6, C-terminal, state not stated
- Plasma recalcification (time to OD = 0.025) ([2]; final concentration 5 μM): entirely unable to coagulate
- Plasma recalcification (time to OD = 0.025) ([2]; serially diluted recombinant protein, versus Hepes buffer negative control): dose-dependent anticoagulant response
- aPTT time to coagulation (intrinsic pathway) [3]: significantly increased
- PT clotting time (extrinsic pathway) [4]: did not have an observable effect

Now from value to molecule, other results behind:

- Kd [1]: 16.4 nM
- koff [1]: 0.0169 s⁻¹
- kon [1]: 125000 M⁻¹ s⁻¹
Molecule: human coagulation factor XII (natural protein)

- Kd [1]: 5.03 nM
- koff [1]: 0.403 s⁻¹
- kon [1]: 2.03e+08 M⁻¹ s⁻¹
Molecule: human coagulation factor XIIa (enzyme)

- Binding of other leukotrienes [7]: did not bind any other leukotriene
B2: AngaD7L1: Recombinant Anopheles gambiae D7 long-form salivary protein, 6xHis-tagged, expressed in human embryonic kidney cells (protein, UniProt Q7PJ76 22-311, looked up)
Long form salivary protein …: FKALDPEEAWYVYERCHEDHLPSGPNRETYLKTWKFWKLEPNDAVTHCYVKCTLAGLQMYDEKTNTFKPETVPVQHEAYKSFTEVESSKVNELQQALSSLNAGSGSCAEVFNAYLPVHNKYVGVSRKIYHGTVDSVAKIYEAKPEIKKQEESFFAYCAKKALGANGKEGYTKLRDYELADSAEFRNAMDCVFRGFRYMDDSGLKVDEVVRDFNLINKSDLEPEVRSVLASCTGTQAYDYYSCLLNSPVKEDFRNAFYFHELRSANYGYLAMGKVYEGPEKVKEELKKLNY
modifications: 6xHis tag
- LogIC50 of vasoconstriction to U-46619 ([5]; after AngaD7L1 washout): −8.10
- fold reduction in effective constrictive potency of U-46619 ([5]; in presence of AngaD7L1 10 μM): ~70 fold
- LogIC50 of vasoconstriction to U-46619 ([5]; in presence of AngaD7L1 10 μM): −6.4 and −6.38
- Effect on platelet aggregation ([6]; agonist 0.3 μM U-46619, protein 0.3 μM): reduced platelet aggregation
- Effect on platelet aggregation ([6]; agonist 0.3 μM U-46619, protein 1 μM): platelet aggregation was inhibited
- Effect on platelet aggregation ([6]; agonist 0.7 μM U-46619, protein 1 μM): platelet aggregation was inhibited
- Effect on platelet aggregation ([6]; agonist 0.7 μM U-46619, protein 3 μM): inhibited platelet aggregation
- Effect on platelet aggregation ([6]; agonist 1 μM arachidonic acid, protein at any concentration): no effect
- Effect on platelet aggregation ([6]; agonist 1 μg/ml collagen, protein 0.3 μM): did not inhibit platelet aggregation
- Effect on platelet aggregation ([6]; agonist 1 μg/ml collagen, protein 3 μM): reduced platelet aggregation
- Effect on platelet aggregation ([6]; agonist 10 μg/ml collagen, protein 1 μM): no effect

Source: article PMC9123270 (The Journal of Biological Chemistry, 2022)
